Results reported in ChEMBL document CHEMBL5543089, “Discovery of a novel, highly potent EZH2 PROTAC degrader for targeting non-canonical oncogenic functions of EZH2” (Eur J Med Chem, 2024).
The source made the active and inactive calls. The calls are words filed in the database; no cut-off is given here.

Assays:
[1] = biological target: T1, von Hippel-Lindau disease tumor suppressor/Histone-lysine N-methyltransferase EZH2 (Homo sapiens, UniProt Q15910+P40337); assay: PROTAC activity at VHL/EZH2 degradation in hMLLr AML cell line EOL1 cells assessed as protein degradation at 0.1 to 1 uM measured after 24 hrs by Western blot analysis; format: cell-based; settings: dose 0.1-1 µM
T1 sequence (P40337 whole entry, looked up): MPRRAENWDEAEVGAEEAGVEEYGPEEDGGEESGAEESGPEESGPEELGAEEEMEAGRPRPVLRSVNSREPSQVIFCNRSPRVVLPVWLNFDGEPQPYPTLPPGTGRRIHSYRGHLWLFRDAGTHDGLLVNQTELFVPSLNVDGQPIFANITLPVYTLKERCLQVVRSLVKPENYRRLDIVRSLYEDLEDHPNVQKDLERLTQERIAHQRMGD
T1 sequence (Q15910 whole entry, looked up): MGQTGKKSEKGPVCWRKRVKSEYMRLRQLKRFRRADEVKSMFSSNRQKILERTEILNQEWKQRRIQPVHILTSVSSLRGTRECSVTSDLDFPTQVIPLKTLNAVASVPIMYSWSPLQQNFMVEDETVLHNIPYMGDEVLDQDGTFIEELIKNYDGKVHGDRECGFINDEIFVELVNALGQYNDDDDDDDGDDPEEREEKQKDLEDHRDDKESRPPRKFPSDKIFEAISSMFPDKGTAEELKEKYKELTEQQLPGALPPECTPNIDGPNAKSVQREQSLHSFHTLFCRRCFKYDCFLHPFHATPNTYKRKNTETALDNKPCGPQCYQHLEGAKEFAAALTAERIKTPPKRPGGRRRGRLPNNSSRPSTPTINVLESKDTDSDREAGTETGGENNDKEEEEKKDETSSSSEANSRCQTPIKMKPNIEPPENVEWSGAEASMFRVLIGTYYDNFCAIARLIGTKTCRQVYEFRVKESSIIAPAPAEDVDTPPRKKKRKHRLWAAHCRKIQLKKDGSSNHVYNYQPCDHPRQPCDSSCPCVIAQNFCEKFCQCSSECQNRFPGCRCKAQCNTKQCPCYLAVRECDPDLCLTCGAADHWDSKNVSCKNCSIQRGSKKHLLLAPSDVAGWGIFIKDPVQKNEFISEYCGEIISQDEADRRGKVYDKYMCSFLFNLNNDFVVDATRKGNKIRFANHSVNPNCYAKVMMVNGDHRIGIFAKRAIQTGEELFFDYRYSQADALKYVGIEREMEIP
Outline: (§1)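 Cells were seeded at 0.5–2 million per well and treated for 24 h, or for the stated times at 300 nM in the time course. Lysis was in RIPA with protease inhibitors; ~10 μg protein was run on SDS-PAGE and blotted to PVDF. Detection used fluorescent immunoblotting for EZH2, EED and SUZ12, with β-actin as loading control. Blots are representative of two biological experiments.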

RS4-11 = assay: Anti-proliferative activity against human RS4-11 cells assessed as cell viability measured after 5 days incubation by CCK-8 assay; format: functional, cell-based; settings: RS4-11, 120 h
Outline: (§2)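 Cells plated at 3,000–10,000 per well and exposed to serial dilutions for 5 days at 37 °C. CCK-8 (1x) was added for 2–4 h, with absorbance read at 450 nm against a 690 nm reference. IC50 was taken from curve fits. Leukemia lines were grown in RPMI-1640, K562 in IMDM and MDA-MB-468 in DMEM, all with 10 % FBS. Values are means ± SD of two biological experiments (three for BT549 and MDA-MB-468).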

EOL1 = assay: Anti-proliferative activity against human EOL1 cells assessed as cell viability measured after 5 days incubation by CCK-8 assay; format: functional, cell-based; settings: EOL1, 120 h; outline: as §2
MV4-11 = assay: Anti-proliferative activity against human MV4-11 cells assessed as cell viability measured after 5 days incubation by CCK-8 assay; format: functional, cell-based; settings: MV4-11, 120 h; outline: as §2
[2] = biological target: T1, von Hippel-Lindau disease tumor suppressor/Histone-lysine N-methyltransferase EZH2; assay: PROTAC activity at VHL/EZH2 degradation in hMLLr AML cell line EOL1 cells assessed as protein degradation at 1 uM measured after 24 hrs by Western blot analysis; format: cell-based; outline: as §1
[3] = biological target: T1, von Hippel-Lindau disease tumor suppressor/Histone-lysine N-methyltransferase EZH2; assay: PROTAC activity at VHL/EZH2 degradation in hMLLr AML cell line EOL1 cells assessed as protein degradation at 0.1 uM measured after 24 hrs by Western blot analysis; format: cell-based; outline: as §1
BT-549 = assay: Anti-proliferative activity against human BT-549 cells assessed as cell growth inhibition measured after 5 days incubation by CCK-8 assay; format: functional, cell-based; settings: BT-549, 120 h; outline: as §2
MDA-MB-468 = assay: Anti-proliferative activity against human MDA-MB-468 cells assessed as cell growth inhibition measured after 5 days incubation by CCK-8 assay; format: functional, cell-based; settings: MDA-MB-468, 120 h; outline: as §2

SMILES | Activity [1] | IC50 (RS4-11) [µM] | IC50 (EOL1) [µM] | IC50 (MV4-11) [µM] | further results
CCN(c1cc(-c2ccc(CN3CCN(CCC(=O)NCCCCC(=O)N[C@H](C(=O)N4C[C@H](O)C[C@H]4C(=O)NCc4ccc(-c5scnc5C)cc4)C(C)(C)C)CC3)cc2)cc(C(=O)NCc2c(C)cc(C)[nH]c2=O)c1C)C1CCOCC1 | inactive |  |  |  | 
CCN(c1cc(-c2ccc(CN3CCN(CCC(=O)NCCCCCCCCC(=O)N[C@H](C(=O)N4C[C@H](O)C[C@H]4C(=O)NCc4ccc(-c5scnc5C)cc4)C(C)(C)C)CC3)cc2)cc(C(=O)NCc2c(C)cc(C)[nH]c2=O)c1C)C1CCOCC1 | Active |  |  |  | 
CCN(c1cc(-c2ccc(OCCCOCC(=O)N[C@H](C(=O)N3C[C@H](O)C[C@H]3C(=O)NCc3ccc(-c4scnc4C)cc3)C(C)(C)C)cc2)cc(C(=O)NCc2c(C)cc(C)[nH]c2=O)c1C)C1CCOCC1 |  | 4.07 | 5.4 | > 10 | 
CCN(c1cc(-c2ccc(CN3CCN(C(=O)CCCCCCCC(=O)N[C@H](C(=O)N4C[C@H](O)C[C@H]4C(=O)NCc4ccc(-c5scnc5C)cc4)C(C)(C)C)CC3)cc2)cc(C(=O)NCc2c(C)cc(C)[nH]c2=O)c1C)C1CCOCC1 |  | 1.4 | 0.42 | 1 | 
CCN(c1cc(-c2ccc(CN3CCN(CCC(=O)NCCCCCCC(=O)N[C@H](C(=O)N4C[C@H](O)C[C@H]4C(=O)NCc4ccc(-c5scnc5C)cc4)C(C)(C)C)CC3)cc2)cc(C(=O)NCc2c(C)cc(C)[nH]c2=O)c1C)C1CCOCC1 | inactive |  |  |  | 
CCN(c1cc(-c2ccc(CN3CCN(CCC(=O)NCCCCCCCC(=O)N[C@H](C(=O)N4C[C@H](O)C[C@H]4C(=O)NCc4ccc(-c5scnc5C)cc4)C(C)(C)C)CC3)cc2)cc(C(=O)NCc2c(C)cc(C)[nH]c2=O)c1C)C1CCOCC1 | Active |  |  |  | 
CCN(c1cc(-c2ccc(CN3CCN(CCC(=O)NCCCCCCCCCC(=O)N[C@H](C(=O)N4C[C@H](O)C[C@H]4C(=O)NCc4ccc(-c5scnc5C)cc4)C(C)(C)C)CC3)cc2)cc(C(=O)NCc2c(C)cc(C)[nH]c2=O)c1C)C1CCOCC1 |  |  |  |  | Activity [2]: Active; Activity [3]: 100%
CCN(c1cc(-c2ccc(CN3CCOCC3)cc2)cc(C(=O)NCc2c(C)cc(C)[nH]c2=O)c1C)C1CCOCC1 [TAZEMETOSTAT] |  |  |  |  | IC50 (BT-549): > 10 µM; IC50 (MDA-MB-468): > 2.5 µM
CCN(c1cc(-c2ccc(CN3CCN(CCC(=O)NCCCCCC(=O)N[C@H](C(=O)N4C[C@H](O)C[C@H]4C(=O)NCc4ccc(-c5scnc5C)cc4)C(C)(C)C)CC3)cc2)cc(C(=O)NCc2c(C)cc(C)[nH]c2=O)c1C)C1CCOCC1 | inactive |  |  |  | 
CCN(c1cc(-c2ccc(CN3CCN(CCCCCCCOc4cccc5c4C(=O)N(C4CCC(=O)NC4=O)C5=O)CC3)cc2)cc(C(=O)NCc2c(C)cc(C)[nH]c2=O)c1C)C1CCOCC1 (stereo unspecified) |  | 5 | 3.7 | 5.5 | 
Cc1cc(C)c(CNC(=O)c2cc(-c3ccc(N4CCN(CCCCCCCCCc5cn(CCOCCOCCOCCOCCOCCOCCNc6cccc7c6C(=O)N(C6CCC(=O)NC6=O)C7=O)nn5)CC4)nc3)cc3c2cnn3C(C)C)c(=O)[nH]1 (stereo unspecified) |  | 0.65 | 1 | 0.46 | 
